Assay results reported in ChEMBL document CHEMBL1240369, “Antiviral efficacy of the novel compound BIT225 against HIV-1 release from human macrophages” (Antimicrob Agents Chemother, 2010).
Active and inactive are the calls of the source. No cut-off for these calls is given here.

Molecular target: Protease (Human immunodeficiency virus 1) (UniProt Q9YQ12)
Test: Inhibition of HIV1 protease assessed as substrate cleavage by cell free assay
Method in brief: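 Cell-free fluorometric protease assay: compound (1–100 μM) was premixed with 2 μM quenched HIV-1 protease substrate 1. Background fluorescence (ex 340/em 490 nm) was read every 5 s for 5 min. HIV-1 protease was then added at 1.5% and cleavage followed for a further 5 min. LPV and EFV served as controls.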

Protease (Human immunodeficiency virus 1), sequence (Q9YQ12 as listed by the source): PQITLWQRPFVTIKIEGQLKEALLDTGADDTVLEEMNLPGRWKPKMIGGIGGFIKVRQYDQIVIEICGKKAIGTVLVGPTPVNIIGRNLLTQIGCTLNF

| Activity | Structure (SMILES) |
| --- | --- |
| Active | Cc1cccc(C)c1OCC(=O)N[C@@H](Cc1ccccc1)[C@@H](O)C[C@H](Cc1ccccc1)NC(=O)[C@H](C(C)C)N1CCCNC1=O |
| inactive | O=C1Nc2ccc(Cl)cc2[C@@](C#CC2CC2)(C(F)(F)F)O1 |
